Measurements published in ChEMBL document CHEMBL2375338, “Hydrolyzable tannins of tamaricaceous plants. V. Structures of monomeric-trimeric tannins and cytotoxicity of macrocyclic-type tannins isolated from Tamarix nilotica (1)” (J Nat Prod, 2013).

Columns and labels:
[1] = Cytotoxicity against human HPLF cells after 48 hrs by MTT assay; assay type: cell-based
How it was run: (§1)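 Adherent cells seeded 5 × 10^3/well and grown 48 h, then medium replaced with fresh medium holding test compound (DMSO stock 20 mM; top well 100 μM, serial 2-fold dilutions, triplicate wells). After a further 48 h, cells were washed with PBS lacking Ca/Mg and given 0.2 mg/mL MTT for 4 h. Lysis was in DMSO and A540 was read. CC50 came from the dose–response curve.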

[2] = Cytotoxicity against human HGF cells after 48 hrs by MTT assay; assay type: cell-based; how it was run: as §1
[3] = Cytotoxicity against human HPC cells after 48 hrs by MTT assay; assay type: cell-based; how it was run: as §1
[4] = system: HSC-3; experiment: Cytotoxicity against human HSC3 cells after 48 hrs by MTT assay; assay type: functional; conditions: HSC-3, 48 h; how it was run: as §1
[5] = system: HSC-4; experiment: Cytotoxicity against human HSC4 cells after 48 hrs by MTT assay; assay type: functional; conditions: HSC-4, 48 h; how it was run: as §1
[6] = system: HSC-2; experiment: Cytotoxicity against human HSC2 cells after 48 hrs by MTT assay; assay type: functional; conditions: HSC-2, 48 h; how it was run: as §1
[7] = system: HL-60; experiment: Cytotoxicity against human HL60 cells after 48 hrs by trypan blue exclusion assay; conditions: HL-60, 48 h

SMILES | CC50 at 48 h [1] [µM] | CC50 at 48 h [2] [µM] | CC50 at 48 h [3] [µM] | CC50 [4] [µM] | CC50 [5] [µM] | CC50 [6] [µM] | CC50 [7] [µM]
O=C1O[C@@H]2O[C@@H]3COC(=O)c4cc(O)c(O)c(O)c4-c4c(cc(O)c(O)c4O)C(=O)O[C@H]3[C@H](OC(=O)c3cc(O)c(O)c(O)c3)[C@H]2OC(=O)c2cc(O)c(O)c(O)c2Oc2cc(cc(O)c2O)C(=O)O[C@@H]2O[C@@H]3COC(=O)c4cc(O)c(O)c(O)c4-c4c(cc(O)c(O)c4O)C(=O)O[C@H]3[C@H](OC(=O)c3cc(O)c(O)c(O)c3)[C@H]2OC(=O)c2cc(O)c(O)c(O)c2Oc2c(O)cc1cc2O | > 100 | 95 | 84.3 | 24.3 | 28.7 | 19.9 | 54.2
O=C1O[C@@H]2O[C@@H]3COC(=O)c4cc(O)c(O)c(O)c4-c4c(cc(O)c(O)c4O)C(=O)O[C@H]3[C@H](OC(=O)c3cc(O)c(O)c(O)c3)[C@H]2OC(=O)c2cc(O)c(O)c(O)c2Oc2c(O)cc(cc2O)C(=O)O[C@@H]2O[C@@H]3COC(=O)c4cc(O)c(O)c(O)c4-c4c(cc(O)c(O)c4O)C(=O)O[C@H]3[C@H](OC(=O)c3cc(O)c(O)c(O)c3)[C@H]2OC(=O)c2cc(O)c(O)c(O)c2Oc2c(O)cc1cc2O | > 100 | 93.6 | 88.3 | 47.8 | 43 | 23 | 55.9
O=C1O[C@@H]2O[C@@H]3COC(=O)c4cc(O)c(O)c(O)c4-c4c(cc(O)c(O)c4O)C(=O)O[C@H]3[C@H](OC(=O)c3cc(O)c(O)c(O)c3)[C@H]2OC(=O)c2cc(O)c(O)c(O)c2Oc2c(O)cc(cc2O)C(=O)O[C@@H]2O[C@H](CO)[C@@H](O)[C@H](OC(=O)c3cc(O)c(O)c(O)c3)[C@H]2OC(=O)c2cc(O)c(O)c(O)c2Oc2cc1cc(O)c2O | > 100 | > 100 | 81 | 21.9 | 24.5 | 18.5 | 70.8
O=C1O[C@@H]2O[C@@H]3COC(=O)c4cc(O)c(O)c(O)c4-c4c(cc(O)c(O)c4O)C(=O)O[C@H]3[C@H](OC(=O)c3cc(O)c(O)c(O)c3)[C@H]2OC(=O)c2cc(O)c(O)c(O)c2Oc2cc(cc(O)c2O)C(=O)O[C@@H]2O[C@@H]3COC(=O)c4cc(O)c(O)c(O)c4-c4c(cc(O)c(O)c4O)C(=O)O[C@H]3[C@H](OC(=O)c3cc(O)c(O)c(O)c3)[C@H]2OC(=O)c2cc(O)c(O)c(O)c2Oc2cc(cc(O)c2O)C(=O)O[C@@H]2O[C@@H]3COC(=O)c4cc(O)c(O)c(O)c4-c4c(cc(O)c(O)c4O)C(=O)O[C@H]3[C@H](OC(=O)c3cc(O)c(O)c(O)c3)[C@H]2OC(=O)c2cc(O)c(O)c(O)c2Oc2c(O)cc1cc2O | > 100 | 96.6 | 90.7 | 34.2 | 42.9 | 22.3 | 30.5
O=C1O[C@@H]2O[C@@H]3COC(=O)c4cc(O)c(O)c(O)c4-c4c(cc(O)c(O)c4O)C(=O)O[C@H]3[C@H](OC(=O)c3cc(O)c(O)c(O)c3)[C@H]2OC(=O)c2cc(O)c(O)c(O)c2Oc2cc(cc(O)c2O)C(=O)O[C@@H]2O[C@H](CO)[C@@H](O)[C@H](OC(=O)c3cc(O)c(O)c(O)c3)[C@H]2OC(=O)c2cc(O)c(O)c(O)c2Oc2c(O)cc1cc2O | > 100 | > 100 | 80.3 | 20.8 | 26.6 | 20.2 | 62
